{
  "source": "PubChem BioAssay AID1885",
  "about": "(Broad Institute, 2009)",
  "note": "The whole screen tested about 300,000 compounds, of which about 4,400 (1.5%) were called active. The list comes from a sample in which actives are over-represented; it also holds similar structures and randomly drawn compounds. A number with no mark means an inactive call.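 How the source made its calls: active means mean inhibition across valid replicates above about 55% (limit read from the data); inconclusive means mean below that limit but half or more replicates reach it; inactive means mean below it, under half of replicates reach it.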",
  "data": [
    {"assay": "Trypanosoma cruzi replication blockers in host cells – luminescence, NIH3T3 host cells, primary screen (AID 1885);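 further: signal also drops with host cell toxicity which is not excluded here; 0% = plate median of DMSO wells and 100% = zero luminescence signal; higher percent means less beta-gal luminescence so fewer parasites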", "details": "T. cruzi beta-gal in NIH3T3, luminescence, 90 h; active compounds read high; concentration not given here", "method_in_brief": "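Test system: β-gal T. cruzi (Tulahuen C4) inside NIH/3T3 cells / Quantity: 5,000 cells/well / Measured by: luminescence from GalScreen with 0.05% NP40, read after 60 min / Medium: DMEM plus 2% FBS / Measure: parasite load inhibition, % / Reagent: Tulahuen C4 trypomastigotes, 5000/well / Schedule: co-culture of at least 90 h after 3 h attachment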", "values": [
      {"smiles": "O=C(NC1CCCC1)C1CC(=O)N(c2ccc(F)cc2)C1", "note": "(centres undefined)", "inhibition": "5.96%"},
      {"smiles": "CCOc1ccc2nc(N(CCCN(C)C)C(=O)c3ccc(C(=O)c4ccccc4)cc3)sc2c1", "inhibition": "34.6%"},
      {"smiles": "Cc1c(C)n2c(SCC(=O)NC3CCCC3)nnc2[nH]c1=O", "inhibition": "-14.6%"},
      {"smiles": "O=C(CCCN1C(=O)/C(=C\\c2ccco2)SC1=S)Nc1cccc2ccccc12", "inhibition": "-4.25%"},
      {"smiles": "COc1ccc(C2CC(=O)Oc3ccc(C(C)(C)C)cc32)cc1", "note": "(centres undefined)", "inhibition": "-9.82%"},
      {"smiles": "O=C(COC(=O)c1c2c(nc3ccccc13)CCCC2)c1ccc(Br)s1", "inhibition": "-9.74%"},
      {"smiles": "O=C(NCc1ccc(Cl)cc1)C(=O)NCC1CCCN1S(=O)(=O)c1cccs1", "note": "(centres undefined)", "inhibition": "12.8%"},
      {"smiles": "COc1ccc(Cc2cc(-c3ccc(F)cc3)n[nH]c2=O)cc1", "inhibition": "-6.16%"},
      {"smiles": "O=C(NCCC1CCCCN1S(=O)(=O)c1ccccc1)C(=O)NCC1CCCO1", "note": "(centres undefined)", "inhibition": "-5.32%"},
      {"smiles": "Cc1sc(NC(=O)C2=COCCO2)c(C#N)c1C", "inhibition": "6.24%"},
      {"smiles": "O=c1[nH]c(N2CCOCC2)nc2ccccc12", "inhibition": "-3.83%"},
      {"smiles": "Cc1ccccc1Nc1nc(-c2cccnc2)cs1", "inhibition": "20.2%"},
      {"smiles": "Cc1ccccc1C(=O)NCC(c1ccco1)N1CCc2ccccc21", "note": "(centres undefined)", "inhibition": "12%"},
      {"smiles": "O=C(/C=C/Sc1ncn[nH]1)c1ccc(Cl)cc1", "inhibition": "56.1% (active)"},
      {"smiles": "COc1ccccc1NS(=O)(=O)c1ccc(C)c(C(=O)NCC(c2ccco2)N(C)C)c1", "note": "(centres undefined)", "inhibition": "4.14%"},
      {"smiles": "Cc1cc(C)c2nc(-c3ccco3)cc(C(=O)O)c2c1", "inhibition": "-8.53%"},
      {"smiles": "CN1C(C(=O)NCC2CC2)CC2Cn3c(nc4ccccc43)C21", "note": "(centres undefined)", "inhibition": "-19%"},
      {"smiles": "O=C(NN1CCOCC1)c1cccc(F)c1", "inhibition": "-3.38%"},
      {"smiles": "Cc1c(NC(=O)CSc2cccc3cccnc23)c(=O)n(-c2ccccc2)n1C", "inhibition": "67.7% (active)"},
      {"smiles": "Cc1cc(S(=O)(=O)Nc2ccc(C(=O)NCC(c3ccco3)N3CCCC3)cc2)ccc1F", "note": "(centres undefined)", "inhibition": "63.7% (active)"},
      {"smiles": "COc1ccc(-c2oc(/N=C/N3CCCC3)c(C#N)c2-c2ccc(OC)cc2)cc1", "inhibition": "57.6% (active)"},
      {"smiles": "COc1ccc(-c2cc(C(=O)N3CCN(Cc4ccc5c(c4)OCO5)CC3)on2)cc1OC", "inhibition": "-12.7%"},
      {"smiles": "CCN1C(=O)[C@@H]2[C@@H](c3ccc(-c4cccc(Cl)c4)cc3)N3CCC[C@@]3(C(=O)OC)[C@@H]2C1=O", "inhibition": "4.08%"},
      {"smiles": "CC(C)(C)NC(=O)Cn1cnc2cc([N+](=O)[O-])ccc2c1=O", "inhibition": "33.5%"},
      {"smiles": "Cc1cc(C(=O)N/N=C/c2cc([N+](=O)[O-])cc(C)c2O)n[nH]1", "inhibition": "-40.2%"},
      {"smiles": "CC(C)CC(O)C1CCN(C(=O)CCc2nnc(-c3ccc4c(c3)OCO4)o2)CC1", "note": "(centres undefined)", "inhibition": "3.35%"},
      {"smiles": "O=C(Nc1ccccc1N1CCCC1)c1ccc(F)c(S(=O)(=O)N2CCOCC2)c1", "inhibition": "-5.53%"},
      {"smiles": "CC(C)CN(C(=O)Cn1c(=O)cnc2ccccc21)C1CCS(=O)(=O)C1", "note": "(centres undefined)", "inhibition": "11%"},
      {"smiles": "Fc1ccccc1COc1cccc2cccnc12", "inhibition": "-0.777%"},
      {"smiles": "COc1ccc2[nH]c(C)c(CCN(Cc3cccs3)C(=S)Nc3ccccc3OC)c2c1", "inhibition": "60% (active)"},
      {"smiles": "COc1cccc(CNC(=O)CCC2CCCN(Cc3ccc(OC(F)F)cc3)C2)c1", "note": "(centres undefined)", "inhibition": "49.4%"},
      {"smiles": "O=C(CSc1nc2[nH]ncc2c(=O)[nH]1)Nc1ccc(F)cc1", "inhibition": "-0.401%"},
      {"smiles": "COc1ccc(Cc2nnc(SCC(=O)Nc3ccc(C)c(Cl)c3)[nH]c2=O)cc1", "inhibition": "23.1%"},
      {"smiles": "NC(=S)Nc1c(Cl)cccc1Cl", "inhibition": "-4.22%"},
      {"smiles": "Cc1occc1C(=O)NC1CCCN(Cc2ccc(CC(C)C)cc2)C1", "note": "(centres undefined)", "inhibition": "57.7% (active)"},
      {"smiles": "Cc1ccc(NS(=O)(=O)c2ccc3c(c2)NC(=O)CO3)cc1", "inhibition": "5.83%"},
      {"smiles": "CCN(CC)CCn1cnc2c1c(=O)[nH]c(=O)n2Cc1ccccc1", "inhibition": "-8.26%"},
      {"smiles": "O=C(COc1ccc(Cl)cc1)NCCS(=O)(=O)N1CCN(c2ccc(F)cc2)CC1", "inhibition": "11.2%"},
      {"smiles": "Cc1cc(C)c2[nH]c(=O)c(CN(Cc3ccccc3)C(=S)NCCCN(C)C)cc2c1", "inhibition": "59.1% (active)"},
      {"smiles": "CC(Oc1ccc(Br)cc1)C(=O)NCC(c1ccco1)N1CCCCC1", "note": "(centres undefined)", "inhibition": "-0.255%"},
      {"smiles": "Cc1ccc(S(=O)(=O)NCCC(=O)NNC(=O)C2COc3ccccc3O2)cc1", "note": "(centres undefined)", "inhibition": "1.4%"},
      {"smiles": "O=C(CSc1nnnn1-c1ccc(O)cc1)N1N=C(c2ccc3ccccc3c2)CC1c1ccccc1", "note": "(centres undefined)", "inhibition": "71.2% (active)"},
      {"smiles": "Cc1cc(C)c2nc3nc(C)cc(C)c3c(N)c2c1", "inhibition": "58.9% (active)"},
      {"smiles": "CN(C)CCCNC(=O)/C=C/c1ccc(OCc2c(F)cccc2Cl)cc1", "inhibition": "55.5% (active)"},
      {"smiles": "Cn1c(CCN2CCCC2)nc2cc(NS(=O)(=O)c3ccccc3)ccc21", "inhibition": "9.31%"},
      {"smiles": "Cc1ccc(C(=O)NC2CCCC(C)C2C)cc1S(=O)(=O)N1CCCCC1", "note": "(centres undefined)", "inhibition": "19.9%"},
      {"smiles": "CCCCCCCNC(=O)C1(CC2CC(c3cccc(Br)c3)=NO2)CCN(C(=O)c2cc(OCC)c(OCC)c(OCC)c2)CC1", "note": "(centres undefined)", "inhibition": "28.4%"},
      {"smiles": "O=C(C1=C[C@H](c2coc3ccccc3c2=O)C[C@H](OCc2ccc(CO)cc2)O1)N1CCN(Cc2ccccc2)CC1", "inhibition": "33.6%"},
      {"smiles": "COc1ccc(CCNC(=O)C(=O)NCC2CCCN2S(=O)(=O)c2cccs2)cc1OC", "note": "(centres undefined)", "inhibition": "17.5%"},
      {"smiles": "O=C(NCCC1=CCCCC1)c1ccc(Cl)c([N+](=O)[O-])c1", "inhibition": "-28%"},
      {"smiles": "Cc1nc(/N=C(\\N)NC(=O)NC2CCCCC2)nc2ccccc12", "inhibition": "10.4%"},
      {"smiles": "COc1ccc(CNC(=O)CNC(=O)c2sc3ccccc3c2Cl)cc1OC", "inhibition": "13.1%"},
      {"smiles": "CC(C)Cn1c(N)c(C(=O)NCc2cccs2)c2nc3ccccc3nc21", "inhibition": "59.8% (active)"},
      {"smiles": "CCC(Oc1ccccc1)C(=O)NCc1cccnc1", "note": "(centres undefined)", "inhibition": "-4.42%"},
      {"smiles": "CC1=C(C(=O)OC2CCCCC2)C(c2cccnc2)n2ncnc2N1", "note": "(centres undefined)", "inhibition": "61.7% (active)"},
      {"smiles": "CC1(C)CC(=O)C=C(N2CCCC2)C1", "inhibition": "1.27%"},
      {"smiles": "CCc1ccc(S(=O)(=O)N/N=C\\c2ccc([N+](=O)[O-])o2)cc1", "inhibition": "19%"},
      {"smiles": "N#CCc1c(C#N)c(N)nc(N2CCCC2)c1C#N", "inhibition": "8.26%"},
      {"smiles": "CCNC(=O)COC(=O)CCNC(=O)c1cccc(C)c1", "inhibition": "8.59%"},
      {"smiles": "CCN(Cc1ccccc1)S(=O)(=O)c1cc2c3c(c1)CCN3C(=O)CC2", "inhibition": "-1.06%"},
      {"smiles": "COc1ccc(C(=O)NCC(=O)N/N=C/c2ccc([N+](=O)[O-])s2)cc1OC", "inhibition": "64.6% (active)"},
      {"smiles": "CC(OC(=O)c1ccc(S(=O)(=O)N2CCOCC2)cc1)c1ccccc1", "note": "(centres undefined)", "inhibition": "1.58%"},
      {"smiles": "COc1ccc2oc(=O)cc(-c3cc4ccccc4o3)c2c1", "inhibition": "0.932%"},
      {"smiles": "COc1ccc(NS(=O)(=O)c2ccc(N3CCN(CCO)CC3)c([N+](=O)[O-])c2)cc1", "inhibition": "-24.8%"},
      {"smiles": "CCn1c2c(c3ccc(OC)cc31)CCCC2=O", "inhibition": "-5.03%"},
      {"smiles": "COc1ccc(C2c3[nH]c4ccccc4c3C[C@H]3C(=O)N(CC(C)C)CC(=O)N23)c(OC)c1", "note": "(some centres undefined)", "inhibition": "9.19%"},
      {"smiles": "CCCCn1c(N)c(N(Cc2ccccc2OC)C(=O)COc2cc(C)ccc2Cl)c(=O)[nH]c1=O", "inhibition": "6.73%"},
      {"smiles": "Cc1ccc(S(=O)(=O)n2cccc2CO)cc1", "inhibition": "-12.2%"},
      {"smiles": "CCOc1cnc(C(=O)NNC(=O)c2ccccc2Br)o1", "inhibition": "-24%"},
      {"smiles": "CN(C)CCOCCOc1ccc(Cl)c2ccccc12", "inhibition": "33.2%"},
      {"smiles": "CCCNC(=O)CCc1c(C)nc2c(c(C)nn2-c2ccccc2)c1C", "inhibition": "28%"},
      {"smiles": "COc1ccc(-c2ccc(Nc3ccc(S(=O)(=O)N4CCCC4)cc3)nn2)cc1OC", "inhibition": "14.2%"},
      {"smiles": "COc1ccc(F)cc1S(=O)(=O)NCC(c1ccc2c(c1)OCO2)N1CCN(C)CC1", "note": "(centres undefined)", "inhibition": "-3.53%"},
      {"smiles": "CCn1cc(/C=C(\\NC(=O)c2ccc(C)cc2)C(=O)NCCN2CCOCC2)c2ccccc21", "inhibition": "-0.43%"},
      {"smiles": "COc1ccc(OCc2cc(C(=O)NCC3(C)COC3)no2)c(Cl)c1", "inhibition": "-0.702%"},
      {"smiles": "O=C(CCl)NNc1nc(-c2ccccc2)c2cc(Cl)ccc2n1", "inhibition": "3.67%"},
      {"smiles": "Cc1nnc(SCC(=O)N/N=C/c2cn(-c3ccccc3)nc2-c2ccc(F)cc2)n1-c1ccccc1", "inhibition": "-11.7%"},
      {"smiles": "Cc1ccccc1NC(=O)NCC1CCN(Cc2cccc(Cl)c2)CC1", "inhibition": "57.5% (active)"},
      {"smiles": "COc1ccc(S(=O)(=O)N2CCSCC2)cc1", "inhibition": "5.81%"},
      {"smiles": "Cc1nn(C)cc1/C=N/NC(=O)c1sc2ccccc2c1Cl", "inhibition": "-4.55%"},
      {"smiles": "COc1ccc(OC)c(C(c2nnnn2C(C)(C)C)N2CCc3ccccc3C2)c1", "note": "(centres undefined)", "inhibition": "63.1% (active)"},
      {"smiles": "N#C/C(=C\\C1=C(N2CCOCC2)C(=C\\c2ccccc2)/CC1)C(=O)Nc1ccccc1F", "inhibition": "57.8% (active)"},
      {"smiles": "O=C(CNC(=O)c1ccccc1Br)NCCSc1ccc(Br)cc1", "inhibition": "-2.64%"},
      {"smiles": "CCC(C)(C)n1nnnc1C(c1cccs1)N1CCN(c2nc3ccccc3s2)CC1", "note": "(centres undefined)", "inhibition": "66.6% (active)"},
      {"smiles": "Cc1ccc(-n2c(SCC(=O)N3c4ccccc4Sc4ccccc43)nnc2-c2ccncc2)cc1", "inhibition": "63.1% (active)"},
      {"smiles": "COc1ccccc1OCCn1c(SCC(N)=O)nc2ccccc21", "inhibition": "-6.95%"},
      {"smiles": "Cc1ccc(NS(=O)(=O)c2ccc(C)c(NC(=O)COc3ccc4ccccc4c3)c2)c(C)c1", "inhibition": "30.6%"},
      {"smiles": "COc1ccc(C)cc1S(=O)(=O)Nc1cc2c3c(c1)CCC(=O)N3CCC2", "inhibition": "-2.17%"},
      {"smiles": "Cc1ccc(S(=O)(=O)NCCC(=O)NC2CCN(Cc3ccccc3)CC2)cc1", "inhibition": "38%"},
      {"smiles": "COc1ccccc1CN(C)C(=O)c1cc2ccccc2o1", "inhibition": "0.505%"},
      {"smiles": "CSc1ccccc1NC(=O)C(C)N1C(=O)c2ccccc2S1(=O)=O", "note": "(centres undefined)", "inhibition": "-1.05%"},
      {"smiles": "CCCSc1nc2sc3c(c2c(=O)n1-c1ccc(OC)cc1)CCN(C)C3", "inhibition": "57.4% (active)"},
      {"smiles": "O=C(NC(=S)N1CCCCC1c1cccnc1)c1ccccc1", "note": "(centres undefined)", "inhibition": "46.1%"},
      {"smiles": "CN1C2CCC1CC(NC(=O)c1ccc([N+](=O)[O-])cc1)C2", "note": "(centres undefined)", "inhibition": "8.42%"}
    ]}
  ]
}
